Reference: ChEMBL document CHEMBL1687930 (J Med Chem, 2011)

How the values were obtained:
[1] = Ratio of inhibition of growth in P-glycoprotein overexpressing human A2780-AD10 cells to inhibition of growth in human A2780; assay type: functional, A2780 ADR
LLC-PK1 [2] = assay: Ratio of GI50 for pig L-MDR1 cells overexpressing human P-glycoprotein to GI50 for pig LLC-PK1 cells; assay type: functional, Sus scrofa
Summary of the method: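 MDR ratio is the GI50 in L-MDR1 cells (Pgp-overexpressing) divided by the GI50 in parental LLC-PK1 cells. Each GI50 came from growth inhibition run at least in triplicate, with 8 wells per concentration, fitted by a four-parameter sigmoidal model.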

LLC-PK1 [3] = assay: Upregulation of P-glycoprotein mRNA expression in pig LLC-PK1 cells; assay type: functional, Sus scrofa
MDCK-II = assay: Ratio of GI50 for dog MDCK2-MDR1 cells overexpressing human P-glycoprotein to GI50 for dog MDCK2 cells; assay type: functional, Canis lupus familiaris
[4] = Upregulation of P-glycoprotein mRNA expression in dog MDCK2 cells; assay type: functional, cell-based; settings: Canis lupus familiaris; MDCK-II
LLC-PK1 [5] = assay: Growth inhibition of pig LLC-PK1 cells; assay type: functional; settings: Sus scrofa
Summary of the method: (§1)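 Parental lines (MDCKII, LLC-PK1) and matched Pgp-overexpressing lines (MDCKII-MDR1, about 500-fold Pgp; L-MDR1, about 25000-fold Pgp) were tested with and without the Pgp inhibitor LY335979. Each experiment was run at least in triplicate, with 8 wells per concentration. GI50 came from a nonlinear four-parameter sigmoidal concentration-response fit.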

[6] = Growth inhibition of pig L-MDR1 cells overexpressing human P-glycoprotein in presence of P-glycoprotein inhibitor LY335979; assay type: functional; settings: Sus scrofa; summary of the method: as §1
[7] = target: T1, Kinesin-like protein KIF11 (Homo sapiens, UniProt P52732); assay: Inhibition of untagged human Eg5 microtubule-stimulated ATPase activity
T1 sequence (P52732 whole entry): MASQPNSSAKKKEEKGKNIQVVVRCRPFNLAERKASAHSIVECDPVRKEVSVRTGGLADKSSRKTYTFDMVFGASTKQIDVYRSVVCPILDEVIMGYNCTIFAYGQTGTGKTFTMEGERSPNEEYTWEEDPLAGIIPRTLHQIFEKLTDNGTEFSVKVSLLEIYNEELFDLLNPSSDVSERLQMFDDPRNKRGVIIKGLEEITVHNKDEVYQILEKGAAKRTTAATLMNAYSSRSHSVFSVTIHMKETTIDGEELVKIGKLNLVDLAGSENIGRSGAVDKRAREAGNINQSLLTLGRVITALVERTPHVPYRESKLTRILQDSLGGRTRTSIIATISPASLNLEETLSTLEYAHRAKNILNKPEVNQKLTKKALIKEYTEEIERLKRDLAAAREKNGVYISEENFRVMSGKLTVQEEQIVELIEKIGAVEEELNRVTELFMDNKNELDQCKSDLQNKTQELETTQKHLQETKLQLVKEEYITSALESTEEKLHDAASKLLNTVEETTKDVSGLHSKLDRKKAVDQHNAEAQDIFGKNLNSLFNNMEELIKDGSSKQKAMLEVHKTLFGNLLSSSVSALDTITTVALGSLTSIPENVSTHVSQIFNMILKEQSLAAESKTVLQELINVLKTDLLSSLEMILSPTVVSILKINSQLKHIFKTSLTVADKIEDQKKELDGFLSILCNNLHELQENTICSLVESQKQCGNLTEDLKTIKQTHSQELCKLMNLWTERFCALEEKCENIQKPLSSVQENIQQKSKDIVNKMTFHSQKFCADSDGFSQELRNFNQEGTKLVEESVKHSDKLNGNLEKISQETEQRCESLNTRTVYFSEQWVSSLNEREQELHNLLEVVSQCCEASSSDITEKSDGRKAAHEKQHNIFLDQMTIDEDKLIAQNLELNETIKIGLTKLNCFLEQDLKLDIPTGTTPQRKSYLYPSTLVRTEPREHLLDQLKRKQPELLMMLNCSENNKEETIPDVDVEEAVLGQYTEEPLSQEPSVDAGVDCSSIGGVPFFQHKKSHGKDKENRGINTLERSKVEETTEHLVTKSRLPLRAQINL

[8] = target: T1, Kinesin-like protein KIF11; assay: Inhibition of untagged human Eg5 basal ATPase activity; settings: read-out: Ki(app)
[9] = Growth inhibition of dog MDCK2-MDR1 cells overexpressing human P-glycoprotein; assay type: functional; settings: Canis lupus familiaris, MDCK-II; summary of the method: as §1
[10] = Growth inhibition of dog MDCK2 cells in presence of P-glycoprotein inhibitor LY335979; assay type: functional; settings: Canis lupus familiaris, MDCK-II; summary of the method: as §1
LLC-PK1 [11] = assay: Growth inhibition of pig LLC-PK1 cells in presence of P-glycoprotein inhibitor LY335979; assay type: functional; settings: Sus scrofa; summary of the method: as §1
[12] = Growth inhibition of pig L-MDR1 cells overexpressing human P-glycoprotein; assay type: functional; settings: Sus scrofa; summary of the method: as §1
[13] = Growth inhibition of dog MDCK2 cells; assay type: functional; settings: Canis lupus familiaris, MDCK-II; summary of the method: as §1
[14] = Growth inhibition of dog MDCK2-MDR1 cells overexpressing human P-glycoprotein in presence of P-glycoprotein inhibitor LY335979; assay type: functional; settings: Canis lupus familiaris, MDCK-II; summary of the method: as §1
P388 [15] = assay: Upregulation of P-glycoprotein mRNA expression in mouse P388 cells; assay type: functional
P388 [16] = assay: Ratio of inhibition of growth in P-glycoprotein overexpressing mouse P388 cells to inhibition of growth in mouse P388; assay type: functional
KB 3-1 = assay: Ratio of inhibition of growth in P-glycoprotein overexpressing […] inhibition of growth in human KB-3-1 cells; assay type: functional

SMILES: CCCCN1C(=O)[C@@H]2Cc3c([nH]c4ccccc34)[C@@H](c3cccc(O)c3)N2C1=O
- Ratio [1]: 2.4

SMILES: NCCSC(c1ccccc1)(c1ccccc1)c1ccccc1
- RatioGI50 (LLC-PK1 [2]): 1.5
- fold change (FC) (LLC-PK1 [3]): 25000
- RatioGI50 (MDCK-II): 0.8
- fold change (FC) [4]: 500
- GI50 (LLC-PK1 [5]): 3290 nM
- GI50 [6]: 4810 nM
- IC50 [7]: 396 nM
- Ki [8]: 156 nM
- GI50 [9]: 570 nM
- GI50 [10]: 850 nM
- GI50 (LLC-PK1 [11]): 3880 nM
- GI50 [12]: 4830 nM
- GI50 [13]: 740 nM
- GI50 [14]: 610 nM

SMILES: CCOC(=O)C1=C(C)NC(=S)N[C@H]1c1cccc(O)c1 [S-MENASTROL]
- Ratio (LLC-PK1 [2]): 1
- fold change (FC) (LLC-PK1 [3]): 25000
- fold change (FC) (P388 [15]): 20000
- Ratio (P388 [16]): 1

SMILES: CN1CC[C@H](N(C)C(=O)N2CC(c3cc(F)ccc3F)=C[C@@]2(CO)c2ccccc2)[C@H](F)C1
- Ratio (KB 3-1): 4.5
